Consider 12 compounds from ChEMBL document CHEMBL4699622, “Structural and Functional Study of the Klebsiella pneumoniae VapBC Toxin-Antitoxin System, Including the Development of an Inhibitor That Activates VapC” (J Med Chem, 2020).

The source made the active and inactive calls. No cut-off for these calls is given here. Residues, ends and D or L forms follow the SMILES beside them.

As usually defined, the IC50 is the concentration at which inhibition is half-maximal. The term Kd denotes a measure of binding affinity in units of concentration. The low end stands for a tighter complex, the high end for a looser complex.

In test [1] the test system is Klebsiella pneumoniae. The test is described as follows: Binding affinity to Klebsiella pneumoniae MGH78578 N-terminal His6-tagged VapC expressed in Escherichia coli BL21(DE3) assessed as increase in RNAase activity measured after 1 hr using fluorophore-labelled RNA by spectrofluorimetric method. The method in brief: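 Free VapC (10 μM) was stripped of metals with 10 mM EDTA, then exchanged into purification buffer with 10 mM Mg²⁺. It was incubated without the VapB partner, with 40 U RNase inhibitor, in 20 mM HEPES pH 7.5 and 400 mM NaCl with quenched fluorophore-labelled RNA (5 pM final). Fluorescence was followed for 1 h at ex 490/em 520 nm.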

Test [2] is described as follows: Inhibition of Klebsiella pneumoniae MGH78578 N-terminal His6-tagged VapB/C expressed in Escherichia coli BL21(DE3) protein-protein interaction assessed as activation of VapC-mediated RNAase activity measured after 1 hr using fluorophore-labelled RNA by spectrofluorimetric method. The method in brief: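 Small molecule (1, 3.16 and 10 μM) was added to 10 μM VapBC complex. The complex was EDTA-stripped and Mg²⁺-reloaded, with 40 U RNase inhibitor, in 20 mM HEPES pH 7.5 and 400 mM NaCl with 5 pM final quenched RNA. RNase fluorescence was monitored for 1 h at ex 490/em 520 nm. Activity was expressed relative to free VapC. Screening was done in triplicate.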

Test [3] is described as follows: Binding affinity to Klebsiella pneumoniae MGH78578 N-terminal His6-tagged VapC expressed in Escherichia coli BL21(DE3) by isothermal titration calorimetry. The method in brief: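 Isothermal titration calorimetry was run at 25 °C with VapC, quantified by A280. Background was subtracted and the data were fitted to a single-site binding model.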
For orientation: ITC needs no label: the signal is the heat of the interaction.

Test [4] has as its system Klebsiella pneumoniae. The test is described as follows: Inhibition of Klebsiella pneumoniae MGH78578 N-terminal His6-tagged VapB/C expressed in Escherichia coli BL21(DE3) protein-protein interaction assessed as activation of VapC-mediated RNAase activity at 100 uM measured after 1 hr using fluorophore-labelled RNA by spectrofluorimetric method. The method in brief:
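Peptide (100 μM) was added to purified VapBC complex (10 μM), pretreated with 10 mM EDTA and then 10 mM Mg²⁺. The reaction used 40 U RNase inhibitor, 20 mM HEPES pH 7.5, 400 mM NaCl and 5 pM final fluorophore/quencher RNA. RFU from released VapC was read over 1 h at ex 490/em 520 nm. Mean of three independent replicates ± SD.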

Consider `NC(=O)NC(=O)CCN1CCC(C(=O)c2ccc(O)cc2)CC1`, for which the result in test [1] was inactive. Besides, in test [2], the IC50 amounted to 420 nM. The compound also returned a Kd in test [3] of 22 nM.

As to `CCC1Oc2cc(S(=O)(=O)N3CCCC(C(=O)Nc4ccc(F)cc4)C3)c(C)cc2NC1=O` (configuration not stated), the outcome in test [1] was inactive. For the same compound, the 50% inhibitory concentration (IC50) in test [2] came out at 400 nM. The compound also yielded a dissociation constant Kd in test [3] of 22 nM.

`CC[C@H](C)[C@H](NC(=O)[C@H](CC(C)C)NC(=O)[C@@H](NC(=O)[C@H](CC(N)=O)NC(=O)[C@@H](NC(=O)[C@@H](N)CC(=O)O)[C@@H](C)O)[C@@H](C)CC)C(=O)N[C@@H](CC(=O)O)C(=O)N[C@@H](CC(C)C)C(=O)N[C@@H](Cc1ccccc1)C(=O)O` (H-DTNILIDLF-OH): the inhibition result in test [4] is “Active”.

Consider `CC[C@H](C)[C@H](NC(=O)[C@H](CC(C)C)NC(=O)[C@@H](NC(=O)[C@H](CC(N)=O)NC(=O)[C@@H](NC(=O)[C@@H](N)CC(=O)O)[C@@H](C)O)[C@@H](C)CC)C(=O)N[C@@H](CC(=O)O)C(=O)N[C@@H](CC(C)C)C(=O)N[C@@H](Cc1ccccc1)C(=O)N[C@@H](CO)C(=O)O` (H-DTNILIDLFS-OH), for which the inhibition result in test [4] was “Active”.

In the case of `CSCC[C@H](NC(=O)CN)C(=O)N[C@@H](CCC(=O)O)C(=O)N[C@@H](C)C(=O)N[C@@H](C)C(=O)N[C@@H](CCCNC(=N)N)C(=O)N[C@@H](CCC(N)=O)C(=O)N[C@@H](CC(C)C)C(=O)O` (H-GMEAARQL-OH), the outcome in test [1] was Active.

For the compound `CSCC[C@H](NC(=O)CN)C(=O)N[C@@H](CCC(=O)O)C(=O)N[C@@H](C)C(=O)N[C@@H](CCC(N)=O)C(=O)N[C@@H](CCCNC(=N)N)C(=O)N[C@@H](CCC(N)=O)C(=O)N[C@@H](CC(C)C)C(=O)O` (H-GMEAQRQL-OH), the outcome in test [1] was Active. For the same compound, in test [4], the inhibition entry is “Active”. In test [3], this compound returned a Kd of 170 nM.

`CSCC[C@H](NC(=O)CN)C(=O)N[C@@H](CCC(=O)O)C(=O)N[C@@H](Cc1ccc(O)cc1)C(=O)N[C@@H](C)C(=O)N[C@@H](CCCNC(=N)N)C(=O)N[C@@H](CCC(N)=O)C(=O)N[C@@H](CC(C)C)C(=O)O` (H-GMEYARQL-OH): in test [1], the result was Active. Besides, in test [4], the inhibition result is “Active”. Further, the Kd in test [3] came to 150 nM.

Regarding `CSCC[C@H](NC(=O)CN)C(=O)N[C@@H](CCC(=O)O)C(=O)N[C@@H](Cc1ccc(O)cc1)C(=O)N[C@@H](CCC(N)=O)C(=O)N[C@@H](CCCNC(=N)N)C(=O)N[C@@H](CCC(N)=O)C(=O)N[C@@H](CC(C)C)C(=O)O` (H-GMEYQRQL-OH), the outcome in test [1] was Active. Besides, the inhibition result in test [4] is “Active”. In addition, in test [3], the Kd amounted to 110 nM.

Consider `CSCC[C@H](NC(=O)CN)C(=O)N[C@@H](CCC(=O)O)C(=O)N[C@@H](Cc1ccc(O)cc1)C(=O)N[C@@H](CCC(N)=O)C(=O)N[C@@H](CCCNC(=N)N)C(=O)N[C@@H](CCC(N)=O)C(=O)N[C@@H](CC(C)C)C(=O)N[C@@H](CCCNC(=N)N)C(=O)O` (H-GMEYQRQLR-OH), for which the result in test [1] was Active.

For the compound `CSCC[C@H](NC(=O)CN)C(=O)N[C@@H](CCC(=O)O)C(=O)N[C@@H](Cc1ccc(O)cc1)C(=O)N[C@@H](CCC(N)=O)C(=O)N[C@@H](CCCNC(=N)N)C(=O)N[C@@H](CCC(N)=O)C(=O)N[C@@H](CC(C)C)C(=O)N[C@@H](CCCNC(=N)N)C(=O)N[C@@H](CCCCN)C(=O)O` (H-GMEYQRQLRK-OH), the result in test [1] was Active.

As to `CC[C@H](C)[C@H](NC(=O)[C@H](CC(C)C)NC(=O)[C@@H](NC(=O)[C@H](CC(N)=O)NC(=O)[C@@H](N)[C@@H](C)O)[C@@H](C)CC)C(=O)N[C@@H](CC(=O)O)C(=O)N[C@@H](CC(C)C)C(=O)N[C@@H](Cc1ccccc1)C(=O)O` (H-TNILIDLF-OH), the inhibition entry in test [4] is “Active”.

With `CC[C@H](C)[C@H](NC(=O)[C@H](CC(C)C)NC(=O)[C@@H](NC(=O)[C@H](CC(N)=O)NC(=O)[C@@H](N)[C@@H](C)O)[C@@H](C)CC)C(=O)N[C@@H](CC(=O)O)C(=O)N[C@@H](CC(C)C)C(=O)N[C@@H](Cc1ccccc1)C(=O)N[C@@H](CO)C(=O)O` (H-TNILIDLFS-OH), the inhibition result in test [4] was “Active”.
